pIC50: −log10 of the molar value. Calls of active or inactive are those of the source. The calls are words filed in the database; no cut-off is given here.
Columns and labels:
[1] = biological target: T1, Acetylcholinesterase (Mus musculus, UniProt P21836); experiment: biochemical; assay type: tissue-based, LACA, Brain
T1 sequence (P21836 whole entry): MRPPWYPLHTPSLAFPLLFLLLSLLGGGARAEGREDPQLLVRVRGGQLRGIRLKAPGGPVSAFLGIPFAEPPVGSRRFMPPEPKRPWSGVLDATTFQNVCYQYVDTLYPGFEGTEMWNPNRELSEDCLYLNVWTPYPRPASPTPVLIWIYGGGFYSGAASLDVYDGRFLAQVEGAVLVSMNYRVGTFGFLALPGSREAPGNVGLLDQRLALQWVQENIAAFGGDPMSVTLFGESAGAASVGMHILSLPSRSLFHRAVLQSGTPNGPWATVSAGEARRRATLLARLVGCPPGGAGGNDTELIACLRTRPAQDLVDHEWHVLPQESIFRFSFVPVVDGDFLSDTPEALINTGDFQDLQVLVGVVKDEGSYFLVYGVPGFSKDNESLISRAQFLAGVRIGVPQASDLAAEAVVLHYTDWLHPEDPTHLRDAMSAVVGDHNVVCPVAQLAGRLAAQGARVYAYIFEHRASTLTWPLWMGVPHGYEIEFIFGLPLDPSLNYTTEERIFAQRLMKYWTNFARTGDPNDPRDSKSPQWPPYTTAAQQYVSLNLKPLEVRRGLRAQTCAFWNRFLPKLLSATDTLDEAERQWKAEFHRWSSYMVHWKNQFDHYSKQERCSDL

[2] = tested on: Mus musculus; experiment: Antiamnesic activity in Albino LACA mouse assessed as decrease in scopolamine-induced increase in escape latency time administered intraperitoneally 5 mins post scopolamine challenge for 35 mins by Morris water maze test; assay type: functional, organism-based
Method in brief: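 Mice of either sex, 25-35 g, housed in groups of five. […] Water maze: water 30 cm deep at 28 ± 2 °C, 5 days, 90 s maximum per trial, then a 90 s probe trial. Read-out is escape latency; n = 5, mean ± SEM.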

[3] = tested on: Mus musculus; experiment: Antiamnesic activity in Albino LACA mouse assessed as scopolamine-induced increase in escape latency time administered intraperitoneally 5 mins post scopolamine challenge for 35 mins by Morris water maze test (reference value: 49.35 +/- 2.21 secs); assay type: functional
Method in brief: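 LACA albino mice, 25-35 g, either sex, housed five per group. Scopolamine 0.5 mg/kg i.p. or saline given 35 min before training, then vehicle (0.25% CMC suspension) or compound 1 mg/kg i.p. 5 min later. Water maze at 30 cm depth, 28 ± 2 °C, training over 5 days, 90 s maximum per trial, probe trial 90 s. Escape latency recorded, mean of 5 mice.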

Q: How did the pIC50 [1] turn out when `O=c1cc(OCCCN2CCN(c3ccc(F)cc3)CC2)c2ccccc2o1` was run?
A: The pIC50 was 5.02.

Q: And the Activity [2]?
A: The Activity was “Active”.

Q: How did the pIC50 [1] turn out when `O=c1cc(OCCCCN2CCN(c3ccccc3F)CC2)c2ccccc2o1` was run?
A: Its pIC50 is 4.53.

Q: And the Activity [2]?
A: The Activity was “Active”.

Q: With `O=c1cc(OCCCN2CCC(Cc3ccccc3)CC2)c2ccccc2o1` as the compound, how does the pIC50 [1] read?
A: Its pIC50 is 4.94.

Q: And the Activity [2]?
A: Its Activity is “Active”.

Q: How did the pIC50 [1] turn out when `O=c1cc(OCCCN2CCN(c3ccccn3)CC2)c2ccccc2o1` was run?
A: The pIC50 was 4.79.

Q: What about the Activity [2] of the same compound?
A: Its Activity is “Active”.

Q: With `O=c1cc(OCCCN2CCN(c3ncccn3)CC2)c2ccccc2o1` as the compound, how does the pIC50 [1] read?
A: Its pIC50 is 4.66.

Q: And the Time [3]?
A: Its Time is 13.98 s.

Q: And the Activity [2]?
A: The Activity was “Active”.

Q: With `O=c1cc(OCCCCN2CCN(c3ccccc3)CC2)c2ccccc2o1` as the compound, how does the pIC50 [1] read?
A: The pIC50 was 4.83.

Q: And the Activity [2]?
A: Its Activity is “Active”.

Q: With `O=c1cc(OCCCCN2CCN(c3ccccn3)CC2)c2ccccc2o1` as the compound, how does the pIC50 [1] read?
A: Its pIC50 is 4.43.

Q: What about the Activity [2] of the same compound?
A: Its Activity is “Active”.

Q: `O=c1cc(OCCCN2CCN(c3ccccc3)CC2)c2ccccc2o1` was tested. Which pIC50 [1] did it give?
A: Its pIC50 is 5.62.

Q: What about the Time [3] of the same compound?
A: The Time was 8.05 s.

Q: And the Activity [2]?
A: The Activity was “Active”.

Q: What does the source list for `O=C(Oc1cc(=O)oc2ccccc12)N1CCN(c2ccccc2)CC1`?
A: pIC50 [1]: 4.13; Activity [2]: Active

Q: What does the source list for `O=c1cc(OCCCCN2CCN(c3ncccn3)CC2)c2ccccc2o1`?
A: pIC50 [1]: 4.46; Activity [2]: Active

Q: `O=c1cc(OCCCNCCc2ccccc2)c2ccccc2o1` was tested. Which pIC50 [1] did it give?
A: The pIC50 was 4.17.

Q: What about the Activity [2] of the same compound?
A: Its Activity is “Active”.

Q: `COc1ccc(CCNCCCOc2cc(=O)oc3ccccc23)cc1OC` was tested. Which pIC50 [1] did it give?
A: Its pIC50 is 4.33.

Q: What about the Activity [2] of the same compound?
A: Its Activity is “Active”.

Q: Which results are given for `O=c1cc(OCCCN2CCN(c3ccccc3F)CC2)c2ccccc2o1`?
A: pIC50 [1]: 5.28; Time [3]: 11.8 s; Activity [2]: Active

Q: `O=C(NCCc1ccccc1)Oc1cc(=O)oc2ccccc12` was tested. Which pIC50 [1] did it give?
A: Its pIC50 is 4.08.

Q: And the Activity [2]?
A: Its Activity is “Active”.

Reference: ChEMBL document CHEMBL4431342, “Coumarin derivatives as potential inhibitors of acetylcholinesterase: Synthesis, molecular docking and biological studies” (Bioorg Med Chem, 2016)
